Results of several laboratories.
Each line is one published result; the experiments were not run side by side.
Target: Calcium/calmodulin-dependent protein kinase kinase 2 (CAMKK2, Homo sapiens, UniProt Q96RR4)

| SMILES | test | conditions | remaining binding |
| --- | --- | --- | --- |
| Cc1cnc(Nc2ccc(C(=O)N3CCC(N4CCCC4)CC3)cc2)nc1-c1cc2ccccc2s1 | binding, competition with immobilised ligand | 1 µM | 81% |
| O=C(Nc1c[nH]nc1C(=O)NC1CCNCC1)c1cc(F)cc(F)c1 | binding, competition with immobilised ligand | 1 µM | 91% |
| COc1ccnn2ncc(-c3ccnc(N(C)C)n3)c12 | binding | 1 µM | 80% |
| C[C@H](c1ccc(F)cc1)N(Cc1cccc(C(=O)O)c1)C(=O)c1cnc2ccccc2c1 | cell-free assay, competition with immobilised ligand | 1 µM | 95% |
| N[C@H]1CCN(c2nccc(-c3cnn4ncccc34)n2)C1 | binding | 1 µM | 100% |
| CCN1CCN(Cc2ccc(C(=O)Nc3ccc(C)c(Oc4ccc5c(c4)CC(=O)N5)c3)cc2C(F)(F)F)CC1 | binding, competition with immobilised ligand | 1 µM | 96% |
| C[C@@H](c1ccc(-n2cnc3c(N)ncnc32)cc1)N1CCc2nn(C)c(Cc3ccccc3)c2C1=O | binding, competition with immobilised ligand | 0.1 µM | 94% |
| c1cncc(-c2cccc(Nc3nccc(NC4CCCCC4)n3)c2)c1 | binding, competition with immobilised ligand | 10 µM | 69% |
| CC(C)CC(=O)N1CCc2nc(-c3ccc(Br)cc3)nc(N(C)Cc3ccccc3)c2C1 | cell-free assay, competition with immobilised ligand | 0.1 µM | 100% |
| O=C(NCCCN1CCOCC1)c1ccc(Nc2nccc(-c3cc4ccccc4s3)n2)cc1 | binding, competition with immobilised ligand | 1 µM | 81% |
| CN(C)c1ncc(F)c(-c2cnn3ncccc23)n1 | binding | 1 µM | 86% |
| N#Cc1ccc(Nc2ccc3[nH]c(=O)[nH]c3c2)c(Cl)c1 | cell-free assay, competition with immobilised ligand | 1 µM | 91% |
| CN(c1nccc(-c2cnn3ncccc23)n1)C1CC1 | binding | 1 µM | 100% |
| CNC(=O)[C@@H]1CC[C@@H](n2c(-c3ccc4cnccc4c3)nc3ccc(C(=O)NCc4cccc(C(N)=O)c4)cc32)C1 | binding, competition with immobilised ligand | 1 µM | 85% |
| CO[C@H]1CC[C@H](CNc2ccc(S(=O)(=O)NC(=O)c3ccc(N4CCN(CC5=C(c6ccc(Cl)cc6)CC(C)(C)CC5)CC4)cc3Oc3cnc4[nH]ccc4c3)cc2[N+](=O)[O-])CC1 | cell-free assay, competition with immobilised ligand | 1 µM | 81% |
| C[C@H]1CCN(c2nccc(-c3cnn4ncccc34)n2)C1 | binding | 1 µM | 74% |
| CNC(=O)c1ccc(Nc2ncc(C(F)(F)F)c(NCc3nccnc3N(C)S(C)(=O)=O)n2)cc1 | cell-free assay, competition with immobilised ligand | 0.1 µM | 68% |
| COc1ncc2cc3ccccc3nc2c1C#N | cell-free assay, competition with immobilised ligand | 5 µM | 96% |
| CN(CCCC(F)(F)F)c1nccc(-c2cnn3ncccc23)n1 | binding | 1 µM | 100% |
| COc1cccc(CNC(=O)c2nc3scc(COCc4ccc(C(=O)O)cc4)c3c(=O)[nH]2)c1 | cell-free assay, competition with immobilised ligand | 1 µM | 100% |
